# From ChEMBL document CHEMBL4316581, “Efforts in redesigning the antileukemic drug 6-thiopurine: decreasing toxic side effects while maintaining efficacy” (Medchemcomm, 2019)
# Assays:
# [1] = biological target: T1, UGT1A (UDP-glucuronosyltransferase 1A1) (Rattus norvegicus, UniProt Q64550); test: Inhibition of UGT1A in rat hepatocytes assessed as decrease in bilirubin diglucuronide level at 10 uM preincubated for 2 mins followed by UDPGA addition measured after 45 mins by HPLC analysis relative to control; assay type: ADME, cell-based; conditions: probe bilirubin (readout: bilirubin diglucuronide level)
# T1 sequence (Q64550 whole entry): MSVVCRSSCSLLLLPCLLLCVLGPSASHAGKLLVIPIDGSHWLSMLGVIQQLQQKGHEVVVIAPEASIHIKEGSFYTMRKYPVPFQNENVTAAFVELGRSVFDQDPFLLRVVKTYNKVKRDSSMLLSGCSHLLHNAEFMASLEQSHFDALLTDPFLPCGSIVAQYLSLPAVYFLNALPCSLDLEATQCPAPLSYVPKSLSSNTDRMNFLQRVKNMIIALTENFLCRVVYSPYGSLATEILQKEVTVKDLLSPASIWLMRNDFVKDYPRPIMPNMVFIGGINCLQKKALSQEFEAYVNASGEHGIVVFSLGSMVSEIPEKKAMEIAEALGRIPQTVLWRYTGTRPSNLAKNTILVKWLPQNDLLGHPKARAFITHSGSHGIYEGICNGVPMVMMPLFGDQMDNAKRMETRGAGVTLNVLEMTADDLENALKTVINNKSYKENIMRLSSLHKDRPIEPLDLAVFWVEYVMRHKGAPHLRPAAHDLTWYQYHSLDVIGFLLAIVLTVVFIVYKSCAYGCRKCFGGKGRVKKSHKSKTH
# Method in brief: (§1)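 Rat liver microsomes (100 µg protein/mL) were used, with alamethicin 22 µg/mL, bilirubin 10 µM and MgCl2 0.88 mM in 50 mM potassium phosphate pH 7.4, at 37 °C with shaking under minimal light. Purine or no-purine control was preincubated 2 min before UDPGA (3.5 mM) started the reaction. Reactions were stopped with ice-cold methanol containing 200 mM ascorbic acid and centrifuged. Unconjugated bilirubin and mono- and diglucuronides were quantified by gradient HPLC against bilirubin calibration curves over a 45-min time course.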
# [2] = biological target: T2, UDP-glucuronosyltransferase 1A1 (Rattus norvegicus, UniProt Q64550); test: Inhibition of UGT1A in rat hepatocytes assessed as decrease in bilirubin diglucuronide level at 10 uM after 45 mins in presence of UDPGA by HPLC analysis; assay type: ADME, cell-based; conditions: 0.75 h; method in brief: as §1
# T2 sequence (Q64550 whole entry): T1 sequence (Q64550 whole entry)
# [3] = biological target: T1, UGT1A (UDP-glucuronosyltransferase 1A1); test: Inhibition of UGT1A in rat hepatocytes assessed as decrease in bilirubin monoglucuronide level at 10 uM preincubated for 2 mins followed by UDPGA addition measured after 45 mins by HPLC analysis relative to control; assay type: ADME, cell-based; conditions: probe bilirubin (readout: bilirubin monoglucuronide level); method in brief: as §1
# [4] = biological target: T2, UDP-glucuronosyltransferase 1A1; test: Inhibition of UGT1A in rat hepatocytes assessed as decrease in bilirubin monoglucuronide level at 10 uM after 45 mins in presence of UDPGA by HPLC analysis; assay type: ADME, cell-based; conditions: 0.75 h; method in brief: as §1
# [5] = biological target: T3, UDP-glucose 6-dehydrogenase (Rattus norvegicus, UniProt O70199); test: Inhibition of UDPGDH in rat hepatocytes after 20 to 120 secs by UV/Vis spectrophotometric analysis; assay type: cell-based
# T3 sequence (O70199 whole entry): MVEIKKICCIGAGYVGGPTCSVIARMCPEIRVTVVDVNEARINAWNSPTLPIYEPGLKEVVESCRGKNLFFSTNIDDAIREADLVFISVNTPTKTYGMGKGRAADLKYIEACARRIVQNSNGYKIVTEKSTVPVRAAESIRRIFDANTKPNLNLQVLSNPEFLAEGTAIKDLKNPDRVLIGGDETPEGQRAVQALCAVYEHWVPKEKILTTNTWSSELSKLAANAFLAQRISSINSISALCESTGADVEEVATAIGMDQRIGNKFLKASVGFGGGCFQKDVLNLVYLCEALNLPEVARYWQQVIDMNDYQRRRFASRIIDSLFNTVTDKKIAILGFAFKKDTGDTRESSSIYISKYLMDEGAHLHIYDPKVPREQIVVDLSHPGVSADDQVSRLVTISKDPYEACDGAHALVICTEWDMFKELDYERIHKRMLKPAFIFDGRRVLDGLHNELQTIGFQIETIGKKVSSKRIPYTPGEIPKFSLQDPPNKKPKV
# Method in brief: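 Purified UDPGDH (0.1 unit/mL) was assayed spectrophotometrically at 340 nm and 25 °C in 150 mM Gly-Gly with saturating 3 mM NAD+. UDPG was varied (0.1, 0.05, 0.025, 0.02 mM) at several inhibitor concentrations. After 2 min thermal equilibration, the initial absorbance-versus-time rate was recorded. Runs were in triplicate; averaged slopes were plotted to derive inhibition values.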
# [6] = biological target: T4, UDPGDH (UDP-glucose 6-dehydrogenase) (Rattus norvegicus, UniProt O70199); test: Inhibition of UDPGDH in rat hepatocytes assessed as decrease in bilirubin monoglucuronide level at 5 uM preincubated for 2 mins followed by UDPGA addition measured after 45 mins by HPLC analysis relative to control; assay type: cell-based; conditions: probe bilirubin (readout: bilirubin monoglucuronide level); method in brief: as §1
# T4 sequence (O70199 whole entry): T3 sequence (O70199 whole entry)
# [7] = biological target: T2, UDP-glucuronosyltransferase 1A1; test: Inhibition of UGT1A in rat hepatocytes assessed as decrease in bilirubin monoglucuronide level at 75 uM preincubated for 2 mins followed by UDPGA addition measured after 45 mins by HPLC analysis; assay type: ADME, cell-based; conditions: 0.75 h; method in brief: as §1
# [8] = biological target: T3, UDP-glucose 6-dehydrogenase; test: Inhibition of UDPGDH in rat hepatocytes assessed as decrease in bilirubin monoglucuronide level at 10 uM preincubated for 2 mins followed by UDPGA addition measured after 45 mins in presence of regorafenib by HPLC analysis; assay type: cell-based; conditions: 0.75 h
# [9] = biological target: T4, UDPGDH (UDP-glucose 6-dehydrogenase); test: Inhibition of UDPGDH in rat hepatocytes assessed as decrease in bilirubin monoglucuronide level at 10 uM preincubated for 2 mins followed by UDPGA addition measured after 45 mins by HPLC analysis relative to control; assay type: cell-based; conditions: probe bilirubin (readout: bilirubin monoglucuronide level); method in brief: as §1
# [10] = biological target: T2, UDP-glucuronosyltransferase 1A1; test: Inhibition of UGT1A in rat hepatocytes preincubated for 2 mins followed by UDPGA addition measured after 45 mins by HPLC analysis; assay type: ADME, cell-based; method in brief: as §1
# [11] = biological target: T2, UDP-glucuronosyltransferase 1A1; test: Inhibition of UGT1A in rat hepatocytes assessed as increase in unconjugated bilirubin level at 75 uM preincubated for 2 mins followed by UDPGA addition measured after 45 mins by HPLC analysis; assay type: ADME, cell-based; conditions: 0.75 h; method in brief: as §1
# [12] = test system: REH; test: Cytotoxicity against human REH cells assessed as reduction in cell viability […] by Alamar Blue assay; assay type: functional, cell-based
# [13] = biological target: T3, UDP-glucose 6-dehydrogenase; test: Inhibition of UDPGDH in rat hepatocytes assessed as increase in unconjugated bilirubin level at 10 uM preincubated for 2 mins followed by UDPGA addition measured after 45 mins by HPLC analysis relative to control; assay type: cell-based; parameters: scale not given: the % may be the effect or the level left; conditions: 0.75 h; method in brief: as §1
# [14] = biological target: T3, UDP-glucose 6-dehydrogenase; test: Inhibition of UDPGDH in rat hepatocytes assessed as decrease in bilirubin diglucuronide level at 10 uM after 45 mins in presence of UDPGA by HPLC analysis; assay type: cell-based; conditions: 0.75 h; method in brief: as §1
# [15] = biological target: T3, UDP-glucose 6-dehydrogenase; test: Inhibition of UDPGDH in rat hepatocytes assessed as decrease in bilirubin diglucuronide level at 5 to 10 uM preincubated for 2 mins followed by UDPGA addition measured after 45 mins by HPLC analysis; assay type: cell-based; conditions: 0.75 h; method in brief: as §1
# [16] = biological target: T4, UDPGDH (UDP-glucose 6-dehydrogenase); test: Inhibition of UDPGDH in rat hepatocytes assessed as decrease in bilirubin diglucuronide level at 10 uM preincubated for 2 mins followed by UDPGA addition measured after 45 mins by HPLC analysis relative to control; assay type: cell-based; conditions: probe bilirubin (readout: bilirubin diglucuronide level); method in brief: as §1
# [17] = biological target: T3, UDP-glucose 6-dehydrogenase; test: Inhibition of UDPGDH in rat hepatocytes assessed as decrease in bilirubin diglucuronide level at 10 uM preincubated for 2 mins followed by UDPGA addition measured after 45 mins in presence of regorafenib by HPLC analysis; assay type: cell-based; conditions: 0.75 h
# [18] = biological target: T4, UDPGDH (UDP-glucose 6-dehydrogenase); test: Inhibition of UDPGDH in rat hepatocytes assessed as decrease in bilirubin diglucuronide level at 5 uM preincubated for 2 mins followed by UDPGA addition measured after 45 mins by HPLC analysis relative to control; assay type: cell-based; conditions: probe bilirubin (readout: bilirubin diglucuronide level); method in brief: as §1
# [19] = biological target: T3, UDP-glucose 6-dehydrogenase; test: Inhibition of UDPGDH in rat hepatocytes assessed as increase in unconjugated bilirubin level at 5 uM preincubated for 2 mins followed by UDPGA addition measured after 45 mins by HPLC analysis relative to control; assay type: cell-based; parameters: scale not given: the % may be the effect or the level left; conditions: 0.75 h; method in brief: as §1
# [20] = biological target: T2, UDP-glucuronosyltransferase 1A1; test: Inhibition of UGT1A in rat hepatocytes assessed as decrease in bilirubin diglucuronide level at 75 uM preincubated for 2 mins followed by UDPGA addition measured after 45 mins by HPLC analysis; assay type: ADME, cell-based; conditions: 0.75 h; method in brief: as §1
# [21] = biological target: T4, UDPGDH (UDP-glucose 6-dehydrogenase); test: Inhibition of UDPGDH in rat hepatocytes assessed as increase in unconjugated bilirubin level at 25 uM preincubated for 2 mins followed by UDPGA addition measured after 45 mins by HPLC analysis relative to control; assay type: cell-based; conditions: probe bilirubin (readout: unconjugated bilirubin level); method in brief: as §1
# [22] = biological target: T4, UDPGDH (UDP-glucose 6-dehydrogenase); test: Inhibition of UDPGDH in rat hepatocytes assessed as decrease in bilirubin monoglucuronide level at 50 uM preincubated for 2 mins followed by UDPGA addition measured after 45 mins by HPLC analysis relative to control; assay type: cell-based; conditions: probe bilirubin (readout: bilirubin monoglucuronide level); method in brief: as §1
# [23] = biological target: T4, UDPGDH (UDP-glucose 6-dehydrogenase); test: Inhibition of UDPGDH in rat hepatocytes assessed as decrease in bilirubin diglucuronide level at 50 uM preincubated for 2 mins followed by UDPGA addition measured after 45 mins by HPLC analysis relative to control; assay type: cell-based; conditions: probe bilirubin (readout: bilirubin diglucuronide level); method in brief: as §1
# [24] = biological target: T4, UDPGDH (UDP-glucose 6-dehydrogenase); test: Inhibition of UDPGDH in rat hepatocytes assessed as decrease in bilirubin diglucuronide level at 25 uM preincubated for 2 mins followed by UDPGA addition measured after 45 mins by HPLC analysis relative to control; assay type: cell-based; conditions: probe bilirubin (readout: bilirubin diglucuronide level); method in brief: as §1
# [25] = biological target: T4, UDPGDH (UDP-glucose 6-dehydrogenase); test: Inhibition of UDPGDH in rat hepatocytes assessed as decrease in bilirubin monoglucuronide level at 25 uM preincubated for 2 mins followed by UDPGA addition measured after 45 mins by HPLC analysis relative to control; assay type: cell-based; conditions: probe bilirubin (readout: bilirubin monoglucuronide level); method in brief: as §1
compound,measurement,setting,value
CNC(=O)c1cc(Oc2ccc(NC(=O)Nc3ccc(Cl)c(C(F)(F)F)c3)c(F)c2)ccn1 [REGORAFENIB],"inhibition at 0.75 h, 10 µM",[1],96%
same,inhibition (INH),[2],Active
same,"inhibition at 0.75 h, 10 µM",[3],89%
same,inhibition (INH),[4],Active
O=c1[nH]c(=S)c2[nH]c(=O)[nH]c2[nH]1,Ki,[5],7 µM
same,"inhibition at 0.75 h, 5 µM",[6],71%
same,inhibition (INH),[7],Not Active
same,inhibition (INH),[8],Active
same,"inhibition at 0.75 h, 10 µM",[9],81%
same,Ki,[10],> 100 µM
same,inhibition (INH),[11],Not Active
same,IC50,[12],> 10 µM
same,Activity,[13],42%
same,inhibition (INH),[14],Not Active
same,inhibition (INH),[15],Active
same,"inhibition at 0.75 h, 10 µM",[16],86%
same,inhibition (INH),[17],Active
same,"inhibition at 0.75 h, 5 µM",[18],76%
same,Activity,[19],31%
same,inhibition (INH),[20],Not Active
COc1cccc2c1C(=O)c1c(O)c3c(c(O)c1C2=O)C[C@@](O)(C(=O)CO)C[C@@H]3O[C@H]1C[C@H](N)[C@H](O)[C@H](C)O1 [DOXORUBICIN],IC50,[12],0.285 µM
Sc1ncnc2[nH]c(Cl)nc12,Ki,[5],163 µM
same,IC50,[12],3.95 µM
O=c1[nH]c(=S)c2nc[nH]c2[nH]1,Ki,[5],54 µM
same,Ki,[10],> 100 µM
same,IC50,[12],> 10 µM
Sc1ncnc2[nH]c(Br)nc12,Ki,[5],192 µM
same,IC50,[12],9.54 µM
Oc1nc2c(S)ncnc2[nH]1,Ki,[5],14 µM
same,Ki,[10],> 100 µM
same,IC50,[12],9.91 µM
Sc1ncnc2nc[nH]c12 [MERCAPTOPURINE ANHYDROUS],"inhibition at 0.75 h, 25 µM",[21],19%
same,Ki,[5],288 µM
same,"inhibition at 0.75 h, 50 µM",[22],28%
same,inhibition (INH),[7],Not Active
same,"inhibition at 0.75 h, 50 µM",[23],26%
same,"inhibition at 0.75 h, 25 µM",[24],12%
same,Ki,[10],> 100 µM
same,inhibition (INH),[11],Not Active
same,IC50,[12],2.94 µM
same,"inhibition at 0.75 h, 25 µM",[25],19%
same,inhibition (INH),[15],Active
same,inhibition (INH),[20],Not Active
Fc1nc2c(S)ncnc2[nH]1,Ki,[5],215 µM
same,IC50,[12],4.71 µM
